In ChEMBL document CHEMBL2311371, “Effects of fluorines on nonsecosteroidal vitamin D receptor agonists” (2013):

Legend:
HL-60 = test: Induction of human HL60 cell differentiation after 4 days by WST-8 assay relative to 1.25-OH2 D3; type: functional
Method in brief: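 HL-60 cells seeded 2×10^5 cells/mL in RPMI-1640 with 10% heat-inactivated FBS and antibiotics, 37 °C, 5% CO2. Cultured 4 days with 10^-10 to 10^-7 M compound. On the final day, PMA (final 100 ng/mL) plus WST-8 (final 20%) added for 90 min; absorbance change read at 450 nm. EC50 expressed as ratio to 1,25(OH)2D3 (set 100%).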

[1] = biological target: T1, Vitamin D3 receptor (Homo sapiens) (UniProt P11473); test: Agonist activity at VDR in human MG-63 cells assessed as osteocalcin production compound incubated for 8 hrs measured after 4 days by EIA relative to 1,25(OH)2D3; type: cell-based
T1 sequence (whole entry): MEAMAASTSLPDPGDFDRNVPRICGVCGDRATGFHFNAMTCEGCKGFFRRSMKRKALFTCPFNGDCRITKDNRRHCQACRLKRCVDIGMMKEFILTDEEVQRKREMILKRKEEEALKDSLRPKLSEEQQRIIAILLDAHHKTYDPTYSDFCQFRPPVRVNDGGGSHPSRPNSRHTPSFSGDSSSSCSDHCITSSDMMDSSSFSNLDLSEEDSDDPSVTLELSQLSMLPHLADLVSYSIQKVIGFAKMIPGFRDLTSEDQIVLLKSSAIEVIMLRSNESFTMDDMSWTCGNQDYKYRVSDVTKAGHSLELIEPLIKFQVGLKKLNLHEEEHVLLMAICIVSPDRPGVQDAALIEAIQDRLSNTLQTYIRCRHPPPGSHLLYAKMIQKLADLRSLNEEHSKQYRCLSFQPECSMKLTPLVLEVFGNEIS
Method in brief: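 MG-63 cells seeded 2×10^3/well in serum-free MEM, 24 h at 37 °C, 5% CO2; washed and switched to 5% DCC-FBS/MEM. Serial dilutions 10^-7 to 10^-11 mol/L (0.1% DMSO) applied 8 h, then medium replaced and culture continued 4 days. Gla-type osteocalcin in supernatant measured by EIA at 450 nm against standards. EC50 expressed as ratio to 1,25(OH)2D3 (set 100%).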

[2] = biological target: T1, Vitamin D3 receptor (Homo sapiens); test: Agonist activity at VDR in human MG-63 cells assessed as transcriptional activation of osteopontin gene after 3 days by luciferase reporter gene assay relative to 1,25(OH)2D3; type: cell-based
Method in brief: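 MG-63 cells seeded 2×10^3/well, 24 h at 37 °C, 5% CO2. Cotransfected with VDRE-luciferase construct (three osteopontin-promoter VDRE repeats, 0.05 µg) plus pRL-SV40 (0.001 µg) by lipofection. Kept 8 h in MEM with 5% DCC-FBS, then dosed 10^-7 to 10^-11 mol/L (0.1% DMSO) for 3 days. Dual-luciferase readout on lysates. EC50 expressed as ratio to 1,25(OH)2D3 (set 100%).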

Activity [1] | Activity [2] | SMILES | Activity (HL-60)
185% |  | CCC(CC)(c1ccc(OCC(O)CO)c(C)c1)c1ccc(OCC(O)C(C)(C)C)c(C)c1 (centres undefined) [LG-190178] | 71%
429% | 91% | CCC(CC)(c1ccc(CCC(O)(C(F)(F)F)C(F)(F)F)c(C)c1)c1ccc(OC[C@@H](O)CCC(=O)[O-])c(C)c1.[Na+] | 106%
546% | 30% | CCC(CC)(c1ccc(C#CC(O)(C(F)(F)F)C(F)(F)F)c(C)c1)c1ccc(OC[C@@H](O)CCC(=O)[O-])c(C)c1.[Na+] | 227%
447% | 105% | CCC(O)(/C=C/c1ccc(C(CC)(CC)c2ccc(OC[C@@H](O)CCC(=O)[O-])c(C)c2)cc1C)CC.[Na+] | 126%
3750% | 592% | CCC(CC)(c1ccc(/C=C/C(O)(C(F)(F)F)C(F)(F)F)c(C)c1)c1ccc(OC[C@@H](O)CCC(=O)[O-])c(C)c1.[Na+] | 252%
